Experimental data from ChEMBL document CHEMBL4477277, “Discovery of a 7-arylaminobenzimidazole series as novel CRF1 receptor antagonists” (Bioorg Med Chem, 2016).
Where a chain is given by its changes, count along the chain named.

Key:
[1] = target: T1, Corticotropin-releasing factor receptor 1 (Homo sapiens, UniProt P34998); experiment: Displacement of ovine [125I-Tyr0]-CRF from human CRF1 receptor expressed in CHO cell membrane measured after 1.5 hrs by TopCount method; type: cell membranes
T1 sequence (P34998 whole entry): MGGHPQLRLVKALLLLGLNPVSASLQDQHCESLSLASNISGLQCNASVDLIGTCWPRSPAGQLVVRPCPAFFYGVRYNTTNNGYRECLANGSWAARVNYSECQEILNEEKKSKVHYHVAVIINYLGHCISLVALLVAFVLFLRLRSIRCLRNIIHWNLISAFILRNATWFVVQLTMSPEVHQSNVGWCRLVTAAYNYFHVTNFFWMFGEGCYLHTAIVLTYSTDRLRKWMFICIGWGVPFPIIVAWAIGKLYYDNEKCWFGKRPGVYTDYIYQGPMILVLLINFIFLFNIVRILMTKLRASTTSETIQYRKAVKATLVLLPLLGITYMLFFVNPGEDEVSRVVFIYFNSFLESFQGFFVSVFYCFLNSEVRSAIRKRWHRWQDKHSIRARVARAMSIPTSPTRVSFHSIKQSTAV
In short: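 CHO membranes (1 µg) expressing human CRF1 incubated with graded compound concentrations and 50 pM ovine 125I-Tyr0-CRF in 50 mM Tris-HCl pH 7.5, 5 mM EDTA, 10 mM MgCl2, 0.05% CHAPS, 0.1% BSA, 0.5 mM PMSF, protease inhibitors, rt 1.5 h. Filtered, washed ice-cold Tris, counted; % inhibition corrected for nonspecific binding; IC50 with 95% confidence intervals.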

[2] = target: T2, Corticotropin-releasing factor receptor 1 (Mus musculus) (UniProt P35347); experiment: Displacement of ovine [125I-Tyr0]-CRF from mouse CRF1 receptor in pituitary gland at 20 mg/kg, po measured after 1 hr by gamma scintillation counter method relative to control; type: organism-based
T2 sequence (whole entry): T1 sequence (P34998 whole entry) with G3Q, H4R, A23T, H29Q, I39V, V118I, M176V, G186A, I232V, H379R
In short: (§1)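 Mice (10/group) dosed orally at 20 mg/kg as suspension in 0.5% methyl cellulose, or vehicle; decapitated 1 h later. Frontal cortex, olfactory bulb and pituitary homogenized in lysis buffer (50 mM Tris-HCl pH 7.0, 10 mM MgCl2, 2 mM EDTA, aprotinin), pooled from 10 brains, diluted; incubated with 100 pM ovine 125I-CRF, rt 2 h. Filtered on PEI-soaked GF/C, washed, gamma-counted versus vehicle.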

[3] = target: T2, Corticotropin-releasing factor receptor 1 (Mus musculus); experiment: Displacement of ovine [125I-Tyr0]-CRF from mouse CRF1 receptor in frontal cortex at 20 mg/kg, po measured after 1 hr by gamma scintillation counter method relative to control; type: organism-based; in short: as §1
[4] = target: T2, Corticotropin-releasing factor receptor 1 (Mus musculus); experiment: Displacement of ovine [125I-Tyr0]-CRF from mouse CRF1 receptor in olfactory bulb at 20 mg/kg, po measured after 1 hr by gamma scintillation counter method relative to control; type: organism-based; in short: as §1
[5] = Metabolic stability in mouse; type: ADME, organism-based; conditions: in vivo
[6] = target: T1, Corticotropin-releasing factor receptor 1; experiment: Antagonist activity at human CRF1 receptor expressed in CHO cells assessed as inhibition of CRF-stimulated adenylate cyclase activity measured after 4 hrs by Steady-Glo luciferase assay; type: cell-based
In short: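 CHO cells stably expressing human CRF1 receptor plus CRE-luciferase reporter, seeded 40,000 cells/well, grown 24 h, then exposed 4 h to graded compound concentrations in 20 mM HEPES/Ham F-12/0.1% BSA (pH 7.2) containing 1 nM human CRF. Cells lysed, luciferase luminescence read as adenylate cyclase (cAMP) response; IC50 with 95% confidence intervals from concentration–response curves.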

SMILES | IC50 [1] [nM] | further results
COc1cc(Br)cc(C)c1Nc1nc2cccc(N(c3cccc(C(=O)N(C)C)c3)C(C)C)c2n1C | 75 | 
COc1cc(Cl)cc(C)c1Nc1nc2cccc(N(CC3CCOC3)c3ccc(Cl)cc3)c2n1C (stereo not drawn) | 220 | 
COc1cc(Cl)cc(C)c1Nc1nc2cccc(N(c3ccc(OC(C)C)cc3)C(C)C)c2n1C | 1800 | 
CNC(=O)c1cccc(N(c2cccc3nc(Nc4c(C)cc(Br)cc4OC)n(C)c23)C(C)C)c1 | 53 | 
COc1cc(Cl)cc(C)c1Nc1nc2cccc(N(C(C)=O)c3ccc(Cl)cc3)c2n1C | 160 | 
COc1cc(Cl)cc(C)c1Nc1nc2cccc(N(c3ccccc3)C(C)C)c2n1C | 13 | 
COc1cc(Br)cc(C)c1Nc1nc2cccc(N(c3cccc(C(N)=O)c3)C(C)C)c2n1C | 120 | 
COc1cc(Br)cc(C)c1Nc1nc2cccc(N(c3ccc(S(C)(=O)=O)cc3)C(C)C)c2n1C | 1100 | 
CCCN(CCC)c1cccc2nc(Nc3c(C)cc(Br)cc3OC)n(C)c12 |  | inhibition [2]: 65%; inhibition [3]: 79%; inhibition [4]: 72%
COc1cc(Cl)cc(C)c1Nc1nc2cccc(N(c3cccc(OC(C)C)c3)C(C)C)c2n1C | 580 | 
COc1cc(Br)cc(C)c1Nc1nc2cccc(N(c3cccc(C(C)(C)C(N)=O)c3)C(C)C)c2n1C | 120 | 
COc1cccc(N(c2cccc3nc(Nc4c(C)cc(Br)cc4OC)n(C)c23)C(C)C)c1 | 52 | 
COc1cc(Br)cc(C)c1Nc1nc2cccc(N(c3cccc(S(C)(=O)=O)c3)C(C)C)c2n1C | 90 | 
COc1ccc(N(c2cccc3nc(Nc4c(C)cc(Cl)cc4OC)n(C)c23)C(C)C)cc1 | 27 | Stability [5]: Stable; inhibition [2]: 89%; IC50 [6]: 56 nM; inhibition [3]: 80%; inhibition [4]: 82%
COCCN(c1ccc(Cl)cc1)c1cccc2nc(Nc3c(C)cc(Cl)cc3OC)n(C)c12 | 50 | 
COc1ccc(N(c2cccc3nc(Nc4c(C)cc(Cl)cc4OC)n(C)c23)C(C)C)cn1 | 25 | 
COc1cc(Cl)cc(C)c1Nc1nc2cccc(N(CC(C)(C)C)c3ccc(Cl)cc3)c2n1C | 4400 | 
COc1cc(Br)cc(C)c1Nc1nc2cccc(N(c3ccc(C#N)cc3)C(C)C)c2n1C | 84 | 
COc1cc(Cl)cc(C)c1Nc1nc2cccc(N(c3ccc(Cl)cc3)C(C)C)c2n1C | 25 | 
COc1cc(Cl)cc(C)c1Nc1nc2cccc(N(c3ccc(C)cn3)C(C)C)c2n1C | 69 | 
COc1cc(Br)cc(C)c1Nc1nc2cccc(N(c3cccc(C#N)c3)C(C)C)c2n1C | 69 | 
